# Key:
# [1] = Plasma clearance in rhesus monkey at 2 mg/kg, iv by LC/MS/MS analysis; format: ADME, organism-based, Macaca mulatta; design: dose 2 mg/kg, route intravenous
# Method in brief: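 Fasted animals received an IV bolus in DMSO at 1.0 ml/kg for rats and 0.1 ml/kg for dogs and rhesus monkeys, at 2 mg/kg; n = 3 per species. Blood was drawn into EDTA tubes at set times, and plasma was separated by centrifugation and stored at −70°C. Drug was quantified by LC/MS/MS after protein precipitation.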
# [2] = test system: Hepatitis C virus; assay: Antiviral activity against Hepatitis C virus containing NS3/4a ps37 sequence by transient cell-base protease activity; format: functional, organism-based, Hepacivirus hominis
# Method in brief: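 Transient cell-based phenotype assay of protease activity, using NS3/4A sequences cloned from plasma of HCV-infected patients. EC50s were determined.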
smiles,measurement,setting,value
CC[C@@H]1C[C@]1(NC(=O)[C@@H]1C[C@@H]2CN1C(=O)[C@H](C(C)(C)C)NC(=O)OCC(C)(C)CCCCc1cccc3c1CN(C3)C(=O)O2)C(=O)NS(=O)(=O)C1CC1 [VANIPREVIR],clearance,[1],18 mL/min/kg
same,EC50,[2],6.5 nM

# — ChEMBL document CHEMBL1240347, “MK-7009, a potent and selective inhibitor of hepatitis C virus NS3/4A protease” (Antimicrob Agents Chemother, 2010)
